Measured values from ChEMBL document CHEMBL1123591, “Synthetic analogues of tetrahydrobiopterin with cofactor activity for aromatic amino acid hydroxylases” (1987).
“And” between values parts separate entries of the source, which are not always exact repeats. Identical values can stand only once.

What was measured:
[1] = compound: CC1CNc2nc(N)[nH]c(=O)c2N1; assay: Tested in isolated enzyme assay for its cofactor activity against tryptophan hydroxylase (isolated from rat brain stem) expressed as Michaelis-Menten constant (calculated in the presence of platinum catalyst)
[2] = substrate: CC(O)C(O)C1CNc2nc(N)nc(O)c2N1; assay: (§1) Tested in isolated enzyme assay for its cofactor activity against tryptophan hydroxylase (isolated from rat brain stem) expressed as Michaelis-Menten constant
Summary of the method: (§2)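 The tryptophan hydroxylase source was a desalted 40000g supernatant of rat brain stem, with velocities expressed relative to tetrahydrobiopterin.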

[3] = substrate: CCCCCCCCOCC1CNc2nc(N)nc(O)c2N1; assay: as §1; summary of the method: as §2
[4] = substrate: CC(C)OCC1CNc2nc(N)nc(O)c2N1; assay: as §1; summary of the method: as §2
[5] = substrate: CCCCOCC1CNc2nc(N)nc(O)c2N1; assay: as §1; summary of the method: as §2
[6] = substrate: CCOCC1CNc2nc(N)nc(O)c2N1; assay: as §1; summary of the method: as §2
[7] = substrate: COCC1CNc2nc(N)nc(O)c2N1; assay: as §1; summary of the method: as §2
[8] = substrate: CCCOCC1CNc2nc(N)nc(O)c2N1; assay: as §1; summary of the method: as §2
[9] = target: Tyrosine hydroxylase (Bos taurus); assay: Tested in isolated enzyme assay for its cofactor activity against tyrosine hydroxylase (isolated from bovine adrenal medulla) expressed as Michaelis-Menten constant
[10] = substrate: CCCCCCCCOCC1CNc2nc(N)nc(O)c2N1; assay: (§3) Tyrosine hydroxylase (isolated from bovine adrenal medulla) cofactor activity
Summary of the method: (§4)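 Tyrosine hydroxylase was purified from bovine adrenal medulla by partial trypsin digestion, giving a model of the high-affinity form, then ammonium sulfate fractionation. Activity was measured as release of ³H₂O from L-(3,5-³H)tyrosine, with velocities expressed relative to tetrahydrobiopterin.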

[11] = substrate: CC(C)OCC1CNc2nc(N)nc(O)c2N1; assay: as §3; summary of the method: as §4
[12] = substrate: CC(C)COCC1CNc2nc(N)nc(O)c2N1; assay: as §3; summary of the method: as §4
[13] = substrate: CC(C)(C)OCC1CNc2nc(N)nc(O)c2N1; assay: as §3; summary of the method: as §4
[14] = substrate: CCOCC1CNc2nc(N)nc(O)c2N1; assay: as §3; summary of the method: as §4
[15] = substrate: CC1CNc2nc(N)[nH]c(=O)c2N1; assay: as §3; summary of the method: as §4
[16] = substrate: CCCCCOCC1CNc2nc(N)nc(O)c2N1; assay: as §3; summary of the method: as §4
[17] = substrate: COCC1CNc2nc(N)nc(O)c2N1; assay: as §3; summary of the method: as §4
[18] = substrate: COCCOCC1CNc2nc(N)nc(O)c2N1; assay: as §3; summary of the method: as §4
[19] = substrate: CCCOCC1CNc2nc(N)nc(O)c2N1; assay: as §3; summary of the method: as §4
[20] = substrate: CC1(C)CNc2nc(N)nc(O)c2N1; assay: as §3; summary of the method: as §4
[21] = substrate: CC(O)C(O)C1CNc2nc(N)nc(O)c2N1; assay: (§5) Tested in isolated enzyme assay for its cofactor activity against phenylalanine hydroxylase (isolated from rat liver) expressed as Michaelis-Menten constant
Summary of the method: (§6)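 Phenylalanine hydroxylase was isolated from rat liver and purified on phenyl-Sepharose. Tyrosine formed was quantified by liquid chromatography with fluorescence detection, and velocities were expressed relative to tetrahydrobiopterin.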

[22] = substrate: CCCCCCCCOCC1CNc2nc(N)nc(O)c2N1; assay: as §5; summary of the method: as §6
[23] = substrate: CC(C)OCC1CNc2nc(N)nc(O)c2N1; assay: as §5; summary of the method: as §6
[24] = substrate: CCCCOCC1CNc2nc(N)nc(O)c2N1; assay: as §5; summary of the method: as §6
[25] = substrate: CCOCC1CNc2nc(N)nc(O)c2N1; assay: as §5; summary of the method: as §6
[26] = substrate: CC1CNc2nc(N)[nH]c(=O)c2N1; assay: as §5; summary of the method: as §6
[27] = substrate: COCC1CNc2nc(N)nc(O)c2N1; assay: as §5; summary of the method: as §6
[28] = substrate: COCCOCC1CNc2nc(N)nc(O)c2N1; assay: as §5; summary of the method: as §6
[29] = substrate: CCCOCC1CNc2nc(N)nc(O)c2N1; assay: as §5; summary of the method: as §6
[30] = substrate: CC1(C)CNc2nc(N)nc(O)c2N1; assay: as §5; summary of the method: as §6

B1: Tryptophan 5-hydroxylase 1 (Rattus norvegicus), P09810 (protein)
chain: MIEDNKENKDHSSERGRVTLIFSLKNEVGGLIKALKIFQENHVNLLHIESRKSKRRNSEFEIFVDCDINREQLNDIFPLLKSHTTVLSVDSPDQLPEKEDVMETVPWFPKKISDLDFCANRVLLYGSELDADHPGFKDNVYRRRRKYFAELAMNYKHGDPIPKIEFTEEEIKTWGTIFRELNKLYPTHACREYLRNLPLLSKYCGYREDNVPQLEDVSNFLKERTGFSIRPVAGYLSPRDFLSGLAFRVFHCTQYVRHSSDPLYTPEPDTCHELLGHVPLLAEPSFAQFSQEIGLASLGASEETVQKLATCYFFTVEFGLCKQDGQLRVFGAGLLSSISELRHALSGHAKVKPFDPKVACKQECLITSFQDVYFVSESFEDAKEKMREFAKTVKRPFGVKYNPYTQSIQVLRDSKSITSAMNELRHDLDVVNDALARVSRWPSV
Km [1]: 355 µM
Km [2]: 49 µM
Km [3]: 11 µM
Km [4]: 129 µM
Km [5]: 84 µM
Km [6]: 44 µM
Km [7]: 33 µM
Km [8]: 92 µM

B2: Tyrosine 3-monooxygenase (Bos taurus), P17289 (protein)
chain: MPTPNAASPQAKGFRRAVSELDAKQAEAIMSPRFVGRRQSLIQDARKEREKAEAAASSSESAEAAAWLERDGEAVLTLLFALPPTRPPALTRAIKVFETFEAHLHHLETRPAQPLRAGSPPLECFVRCEVPGPVVPALLSALRRVAEDVRAAGESKVLWFPRKVSELDKCHHLVTKFDPDLDLDHPGFSDQAYRQRRKLIAEIAFQYKQGDPIPHVEYTAEETATWKEVYSTLRGLYPTHACREHLEAFELLERFCGYREDRIPQLEDVSRFLKERTGFQLRPAAGLLSARDFLASLAFRVFQCTQYIRHASSPMHSPEPECCHELLGHVPMLADRTFAQFSQDIGLASLGVSDEEIEKLSTLYWFTVEFGLCKQNGEVKAYGAGLLSSYGELLHSLSEEPEIRAFDPDAAAVQPYQDQTYQPVYFVSESFSDAKDKLRSYASRIQRPFSVKFDPYTLAIDVLDSPHAIRHALDGVQDEMQALAHALNAIS
Km [9]: 22 µM
Km [10]: 44 µM
Km [11]: 45 µM and 55 µM
Km [12]: 80 µM
Km [13]: 120 µM
Km [14]: 52 µM and 23 µM
Km [15]: 133 µM and 51 µM
Km [16]: 65 µM
Km [17]: 84 µM
Km [18]: 200 µM
Km [19]: 28 µM and 22 µM
Km [20]: 77 µM and 105 µM

B3: Phenylalanine-4-hydroxylase (Rattus norvegicus), P04176 (protein)
chain: MAAVVLENGVLSRKLSDFGQETSYIEDNSNQNGAISLIFSLKEEVGALAKVLRLFEENDINLTHIESRPSRLNKDEYEFFTYLDKRTKPVLGSIIKSLRNDIGATVHELSRDKEKNTVPWFPRTIQELDRFANQILSYGAELDADHPGFKDPVYRARRKQFADIAYNYRHGQPIPRVEYTEEEKQTWGTVFRTLKALYKTHACYEHNHIFPLLEKYCGFREDNIPQLEDVSQFLQTCTGFRLRPVAGLLSSRDFLGGLAFRVFHCTQYIRHGSKPMYTPEPDICHELLGHVPLFSDRSFAQFSQEIGLASLGAPDEYIEKLATIYWFTVEFGLCKEGDSIKAYGAGLLSSFGELQYCLSDKPKLLPLELEKTACQEYSVTEFQPLYYVAESFSDAKEKVRTFAATIPRPFSVRYDPYTQRVEVLDNTQQLKILADSINSEVGILCNALQKIKS
Km [21]: 5.5 µM
Km [22]: 1 µM
Km [23]: 9 µM
Km [24]: 21 µM
Km [25]: 21 µM
Km [26]: 21 µM
Km [27]: 17 µM
Km [28]: 65 µM
Km [29]: 16 µM
Km [30]: 29 µM
